Assays:
MS2 coat protein [1] = test: apparent Kd, MS2 coat protein; higher = weaker binding; RNA-MaP array
Outline: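 Designs measured on fewer than 10 clusters were excluded from the data. The rest were RNAs transcribed from sequenced DNA templates on an Illumina sequencing chip and incubated at room temperature, with or without input ligand, with fluorescently labeled MS2 coat protein at 1.5 nM to 3 μM for 0.8–1.5 h at the lowest to 10–20 min at the highest concentrations. Apparent Kd is the median of the per-cluster binding-curve fits.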

MS2 coat protein [2] = test: apparent Kd, MS2 coat protein; higher = weaker binding; RNA-MaP array; FMN 200 µM where present
Outline: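 Each design was made on Illumina sequencing-chip clusters by stalled E. coli RNA polymerase and titrated with SNAP-549-labelled MS2 coat protein from 0.7 or 1.5 nM, doubling to 3 µM, in the absence and then the presence of constant ligand. The buffer was 100 mM Tris-HCl pH 7.5, 80 mM KCl, 4 mM MgCl2, BSA, DTT, yeast tRNA and Tween-20. The apparent Kd is the median of filtered per-cluster fits of binding curves, with green signal normalised to red-channel RNA signal and control-cluster median Fmax.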

[3] = designed as: OFF switch for flavin mononucleotide, no ligand
[4] = ligand present: flavin mononucleotide, designed as: OFF switch for flavin mononucleotide
[5] = designed as: ON switch for flavin mononucleotide, no ligand
[6] = ligand present: flavin mononucleotide, designed as: ON switch for flavin mononucleotide

## AAAACUACAGAUACCUUAACAUGAGGAUCACCCAUGUGAGCUGAGGAUAUGUCCACGCUUUAAGGACAGAAGGCAGGAGCAUAG
MS2 coat protein [1]; [3]
  apparent Kd: 25.2 nM
MS2 coat protein [1]; [4]
  apparent Kd: 36.9 nM

## AAAUUAAUCAGAGGAUAUAGACAUGAGGAUCACCCAUGUACCAAAAUCGCGAAGAAGGAUCCGUGCUAGAAGGCAGAAUACAUA
MS2 coat protein [1]; [3]
  apparent Kd: 10.3 nM
MS2 coat protein [1]; [4]
  apparent Kd: 8.65 nM

## AACCACAUGAGGAUCACCCAUGUGACCGCUCGAGGACCGGUACGGCCGCCACUCGUGGAGGGACUUAUGCGUUAUCCGGGUAAAU
MS2 coat protein [1]; designed as: ON switch for tryptophan, no ligand
  apparent Kd: 19.4 nM
MS2 coat protein [1]; ligand present: tryptophan, designed as: ON switch for tryptophan
  apparent Kd: 22.6 nM

## AACGGUGCGCGAGGAUAUCACGUACCAAGAGGAUGAGAAGGCGCGCGUACAGGUUGGUGAACAUGAGGAUCACCCAUGUGGUAC
MS2 coat protein [1]; [3]
  apparent Kd: 99.5 nM
MS2 coat protein [1]; [4]
  apparent Kd: 87.2 nM

## AACGGUUUUUAGAAGGGCGUCAGGGACCUUGGACAUGAGGAUCACCCAUGUGUGCAGACACCUGCGCAGGAUAUAAGUUCUCUA
MS2 coat protein [1]; [3]
  apparent Kd: 12.6 nM
MS2 coat protein [1]; [4]
  apparent Kd: 9.53 nM

## AAGCCACAUGAGGAUCACCCAUGUGAGGAUAUUCAUCUAGAUCAACAAGACACGGAUAGAAGAAGGCACGGUGG
MS2 coat protein [1]; [3]
  apparent Kd: 14 nM
MS2 coat protein [1]; [4]
  apparent Kd: 29.5 nM

## AAGGCUACGACCGAUACCAGUAGACGGCAUUCGUAGGAGAACAUGAGGAUCACCCAUGUCUACCCUUGGCAGCGGAAAAUACACU
MS2 coat protein [1]; designed as: OFF switch for theophylline, no ligand
  apparent Kd: 13.5 nM
MS2 coat protein [1]; ligand present: theophylline, designed as: OFF switch for theophylline
  apparent Kd: 39.8 nM

## ACAGUACAUGAGGAUCACCCAUGUAGAAGAUGCUCAGGAUAUUGUGAGUCAGGUUAUGUACAAGAAGGGAGGCACG
MS2 coat protein [1]; [5]
  apparent Kd: 25.4 nM
MS2 coat protein [1]; [6]
  apparent Kd: 14.1 nM

## UUUAGUUCAGGAUAUGUAGAUUUUAACAUGAGGAUCACCCAUGUAGAUCCUGAAUUAACUACAGAAGGGAACAUUC
MS2 coat protein [2]; [3]
  apparent Kd: 17.1 nM
MS2 coat protein [2]; [4]
  apparent Kd: 44.2 nM

## UUUAUGAAGAUUCGUCAAUACAGUUAGGAUAUGAGAGACAUGAGGAUCACCCAUGUGCAUGUUGAUUAGAAGGAACAAUUAUCU
MS2 coat protein [2]; [3]
  apparent Kd: 19.1 nM
MS2 coat protein [2]; [4]
  apparent Kd: 16.9 nM

## UUUAUGUCAGGAUAUACAUGAGGAUCACCCAUGUAUAUCUUAAAAUAUACAUGGGUAUGUAGAAGGGACCUCCU
MS2 coat protein [2]; [3]
  apparent Kd: 86.5 nM
MS2 coat protein [2]; [4]
  apparent Kd: 77.1 nM

## UUUAUGUCAGGAUAUGAGUAGUAGAACAAUAGUACUACUACUCAGAAGGGACAUGAGGAUCACCCAUGUUCCUC
MS2 coat protein [2]; [3]
  apparent Kd: 18.2 nM
MS2 coat protein [2]; [4]
  apparent Kd: 98.8 nM

## UUUAUUAAUUAAUAUAAUAAGAUCACAUGAGGAUCACCCAUGUAGGAUAUCAGCUCGAUUAGAGCUGAGAAGGACAUAAUUAUA
MS2 coat protein [2]; [3]
  apparent Kd: 34.8 nM
MS2 coat protein [2]; [4]
  apparent Kd: 110 nM

## UUUAUUUAGGCAGGAUAUACAUGUAUAUAUAUUUCUUUAUAUCUUAUUACAUGAGGAUCACCCAUGUAGAAGGGCCUUCUUAUC
MS2 coat protein [2]; [3]
  apparent Kd: 30.1 nM
MS2 coat protein [2]; [4]
  apparent Kd: 34.5 nM

## UUUCCCUGUGUGAGGAUAUACUUGUUUGGGUUUUUGUAGAAGGCACAUGAGGAUCACCCAUGUAUUUUGUCGUG
MS2 coat protein [2]; [3]
  apparent Kd: 43.1 nM
MS2 coat protein [2]; [4]
  apparent Kd: 111 nM

## UUUGAAUAAGUGAGGAUAUACUGUUAGUAUUGAUUGUAGAAGGUACAUGAGGAUCACCCAUGUUUAGUAUUUAU
MS2 coat protein [2]; [3]
  apparent Kd: 16.3 nM
MS2 coat protein [2]; [4]
  apparent Kd: 15.9 nM

## UUUGCAUUCCGAGGAUAUUCAUAUAAUGACUACACAUGAGGAUCACCCAUGUGGCGAUAGCCUAGGGAGAAGGCGGUUUGCUUU
MS2 coat protein [2]; [5]
  apparent Kd: 20.3 nM
MS2 coat protein [2]; [6]
  apparent Kd: 17.8 nM

## UUUGCAUUCCGAGGAUAUUCAUUUAAUGACUUCACAUGAGGAUCACCCAUGUGGCGAUUGCGCCGGGAGAAGGCGGUUUGCUUU
MS2 coat protein [2]; [5]
  apparent Kd: 24.7 nM
MS2 coat protein [2]; [6]
  apparent Kd: 24 nM

## UUUGGGUCAGGAUAUUGUUAGUUUAGUUGUUUGUAUUAGUUCGAGAAGGGACAUGAGGAUCACCCAUGUGGUAA
MS2 coat protein [2]; [3]
  apparent Kd: 94.9 nM
MS2 coat protein [2]; [4]
  apparent Kd: 69.9 nM

## UUUGUCUGUGUGAGGAUAUACUUUGUUUGGUCGUUGUAGAAGGCACAUGAGGAUCACCCAUGUAGUUUGUUGUG
MS2 coat protein [2]; [3]
  apparent Kd: 20.4 nM
MS2 coat protein [2]; [4]
  apparent Kd: 22.9 nM

## UUUGUUUAUGUGAGGAUAUACUGUUUGUUUUGUUUGUAGAAGGUACAUGAGGAUCACCCAUGUUUUGUAUUUAU
MS2 coat protein [2]; [3]
  apparent Kd: 21.5 nM
MS2 coat protein [2]; [4]
  apparent Kd: 18.8 nM

## UUUGUUUGCGGAGGAUAUAUAAGUGGAUCACCCAUAGAAGGCCGACAUGAGGAUCACCCAUGUUAGACAUGAGGAUCACCCAUG
MS2 coat protein [2]; [3]
  apparent Kd: 102 nM
MS2 coat protein [2]; [4]
  apparent Kd: 140 nM

## UUUUAACAUGAGGAUCACCCAUGUCGUUCAAAUCAAGGAUAUCAGACGUGUACACACGCCUGAGAAGGUGAAGCUC
MS2 coat protein [2]; [5]
  apparent Kd: 51.1 nM
MS2 coat protein [2]; [6]
  apparent Kd: 132 nM

## UUUUAACAUGAGGAUCACCCAUGUGAGGAUAUCGAAAUUUAUAUUAAUAUUAAUUAAUCGAGAAGGCACAUUUU
MS2 coat protein [2]; [3]
  apparent Kd: 106 nM
MS2 coat protein [2]; [4]
  apparent Kd: 113 nM

## UUUUAACAUGAGGAUCACCCAUGUGAGGAUAUCGAAAUUUAUAUUAAUAUUAAUUAUACGAGAAGGCACAUUUU
MS2 coat protein [2]; [3]
  apparent Kd: 83.6 nM
MS2 coat protein [2]; [4]
  apparent Kd: 82.8 nM

## UUUUAACAUGAGGAUCACCCAUGUGAGGAUAUCGAAAUUUAUAUUAAUAUUAAUUUUUCGAGAAGGCACAUUUU
MS2 coat protein [2]; [3]
  apparent Kd: 132 nM
MS2 coat protein [2]; [4]
  apparent Kd: 150 nM

## UUUUAACAUGAGGAUCACCCAUGUGAGGAUAUCGAAAUUUAUAUUAAUAUUAUUUAUACGAGAAGGCACAUUUU
MS2 coat protein [2]; [3]
  apparent Kd: 63.2 nM
MS2 coat protein [2]; [4]
  apparent Kd: 73.4 nM

## UUUUAACAUGAGGAUCACCCAUGUGAGGAUAUCGAAAUUUAUAUUUAUAUUAAUUAUUCGAGAAGGCACAUUUU
MS2 coat protein [2]; [3]
  apparent Kd: 163 nM
MS2 coat protein [2]; [4]
  apparent Kd: 133 nM

## UUUUAACAUGAGGAUCACCCAUGUGAGGAUAUCGAAAUUUAUAUUUAUAUUUAUAAUACGAGAAGGCACAUUUU
MS2 coat protein [2]; [3]
  apparent Kd: 80.3 nM
MS2 coat protein [2]; [4]
  apparent Kd: 93.6 nM

## UUUUACAUAGGAUAUAGUCUUUUUUACAUGAGGAUCACCCAUGUCUCUCUUUUUUUUUUUCUAGAAGGAUGUUUUU
MS2 coat protein [2]; [3]
  apparent Kd: 42.9 nM
MS2 coat protein [2]; [4]
  apparent Kd: 30.9 nM

## UUUUACCUAGGAUAUACAUUUUUUUUAUUAUUUUCAUUAUAACAUGAGGAUCACCCAUGUAGAAGGAGGAUUUU
MS2 coat protein [2]; [3]
  apparent Kd: 28.4 nM
MS2 coat protein [2]; [4]
  apparent Kd: 33.6 nM

## UUUUACUGAGGAUAUACAUUUUUUUAUUUAUUUAUAAUAUUACAUGAGGAUCACCCAUGUAGAAGGCAGAUUUU
MS2 coat protein [2]; [3]
  apparent Kd: 27.4 nM
MS2 coat protein [2]; [4]
  apparent Kd: 24.4 nM

## UUUUAGGCAGGAUAUACAUUUUUUUUAUUAUCCUCAUUAUUACAUGAGGAUCACCCAUGUAGAAGGGCCAUUUU
MS2 coat protein [2]; [3]
  apparent Kd: 48.1 nM
MS2 coat protein [2]; [4]
  apparent Kd: 50.2 nM

## UUUUAGUCAGGAUAUACAUGAGGAUCACCCAUGUAAAAUUUUAAUUUAAUUUUAAGGUGUAGAAGGGACAAUUC
MS2 coat protein [2]; [3]
  apparent Kd: 48 nM
MS2 coat protein [2]; [4]
  apparent Kd: 38.6 nM

## UUUUAGUCAGGAUAUCGUUAAUUUAAUUGUUUGUAUUAGUUCGAGAAGGGACAUGAGGAUCACCCAUGUACUUU
MS2 coat protein [2]; [3]
  apparent Kd: 23.7 nM
MS2 coat protein [2]; [4]
  apparent Kd: 24.5 nM

## UUUUCUUUUGUGAGGAUAUACUUGUUUUUUUUUUUGUAGAAGGCACAUGAGGAUCACCCAUGUUUUCUUUCCUG
MS2 coat protein [2]; [3]
  apparent Kd: 17 nM
MS2 coat protein [2]; [4]
  apparent Kd: 19.8 nM

## UUUUUAUUUGAAGGAUAUACUUAACAUGAGGAUCACCCAUGUGGUGUUGUGAGUGAGUGAGUUUAGUAGAAGGUCAAUUCUUUU
MS2 coat protein [2]; [3]
  apparent Kd: 401 nM
MS2 coat protein [2]; [4]
  apparent Kd: 696 nM

## UUUUUGUCAGGAUAUCGUGCAUACAACGAAAGUUCUAUGUGCGAGAAGGGACAUGAGGAUCACCCAUGUUACGG
MS2 coat protein [2]; [3]
  apparent Kd: 109 nM
MS2 coat protein [2]; [4]
  apparent Kd: 371 nM

## UUUUUGUGAGGAUAUGCGUAGUAGAACAAUAGUACUACUACGUAGAAGGCACAUGAGGAUCACCCAUGUUCCUC
MS2 coat protein [2]; [3]
  apparent Kd: 37.8 nM
MS2 coat protein [2]; [4]
  apparent Kd: 254 nM

## UUUUUGUGAGGAUAUUAGUAGUAAAUAAAUAAAAUUACUACUGAGAAGGCACAUGAGGAUCACCCAUGUUCCUC
MS2 coat protein [2]; [3]
  apparent Kd: 33.6 nM
MS2 coat protein [2]; [4]
  apparent Kd: 254 nM

## UUUUUUCCUCAUGUACAUGAGGAACAUGAGGAUCACCCAUGUAGAAGGAUUUCCCUUAAAUUAAGAUAGGAUAUACAUAUUUUU
MS2 coat protein [2]; [3]
  apparent Kd: 88.2 nM
MS2 coat protein [2]; [4]
  apparent Kd: 61.6 nM

## UUUUUUUUAGUAAGGAUAUGAUGCAGGAAACUGCGUCAGAAGGUACAUGAGGAUCACCCAUGUUAAUUUUUUUU
MS2 coat protein [2]; [3]
  apparent Kd: 17.2 nM
MS2 coat protein [2]; [4]
  apparent Kd: 22.4 nM

## UUUUUUUUUAGAGGAUAUAUUGUGUGUUAUAUAAUAGAAGGCUAAACAUGUGACAUACACAUGAGGAUCACCCAUGUUUUGUUU
MS2 coat protein [2]; [5]
  apparent Kd: 31.6 nM
MS2 coat protein [2]; [6]
  apparent Kd: 27 nM

Source: the EternaBench riboswitch data
